# Measured values of several laboratories.
# Matrix: plasma
Compound,test system,conditions,AUC(0-inf) [ng·h/mL]
COc1ccc2c(=O)n(C)c(-c3ccccc3)nc2c1,male Sprague-Dawley rat,"intravenous, 2 mg/kg",857
COCCOC(=O)C1=C(C)NC(C)=C(C(=O)OC(C)C)C1c1cccc([N+](=O)[O-])c1 (centres unmarked),male Sprague-Dawley rat,"oral, 12 mg/kg",502
CCOC(=O)[C@@]12C[C@@H]1[C@@H](n1ccc3c(NC)nc(C#Cc4ccc(Cl)s4)nc31)[C@H](O)[C@@H]2O,male Sprague-Dawley rat,"oral, 3 mg/kg",172
COc1nc(-c2cc(C)c(N[C@@H](C)c3cc(F)cc(F)c3)nn2)ccc1-n1cnc(C)c1,male Sprague-Dawley rat,"intravenous, 1 mg/kg, single dose",6710
CCc1cc(OC)c2nccc(N3CCc4c(cc(Cn5ccnc5)cc4-c4cn(C)nc4C(F)(F)F)C3=O)c2c1,male Sprague-Dawley rat,"intravenous, 3 mg/kg",955
COc1ccc2c(Cc3ccccc3F)c3[n+](cc2c1OC)CCc1cc2c(cc1-3)OCO2.[Br-],rat,"intravenous, 5 mg/kg",125
Oc1cc(O)cc(-c2cc3ccc(O)cc3o2)c1,male rat,"intravenous, 5 mg/kg",932
COc1ccc2c(Cc3ccccc3F)c3n(c(=O)c2c1OC)CCc1cc2c(cc1-3)OCO2,rat,"oral, 5 mg/kg",7960
COc1ccc(C(C)=O)c(O)c1,male Sprague-Dawley rat,"oral, 100 mg/kg",38600
CCc1cc(C(=O)NC)c2nccc(N3CCc4c(cc(Cn5ccnc5)cc4-c4cn(C)nc4C(F)(F)F)C3=O)c2c1,male Sprague-Dawley rat,"oral, 100 mg/kg",117000
Oc1c(Br)cc(Cl)c2cccnc12,Sprague-Dawley rat,"subcutaneous, 10 mg/kg",5300
COc1cc2c3c(n(CCCN4CCOCC4)c(=O)c2cc1OC)-c1cc2c(cc1C3=O)OCO2,male Fischer 344 rat,"intravenous, 12 mg/m², single dose",232
O=C(Nc1cc(F)c(F)c(F)c1)c1ccc(F)c(S(=O)(=O)NCc2cccc(B(O)O)c2)c1,male Sprague-Dawley rat,"oral, 20 mg/kg",37.6
Cc1c(-c2ccccc2)cccc1N1C(=O)c2cc(CN[C@H](C(=O)O)C(C)O)c(OCc3cccc(C#N)c3)cc2C1=O (some centres unmarked),Sprague-Dawley rat,"intravenous, 5 mg/kg",3260
